Results: PMC4410974 (Clinical cancer research : an official journal of the …, 2012)

What was measured:
Adverse events = type: in vivo, human
[1] = oral multiple dosing; ref [17]–[19]; cited from earlier work
[2] = system: p70S6 kinase phosphorylation at Thr389; experiment: p70S6K phosphorylation at Thr389 in peripheral blood lymphocytes; type: in vivo, human
How it was run: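 Sirolimus-alone study only, oral weekly dosing. Blood drawn before dosing at baseline, week 1 day 2 and day 4, week 2 day 1, week 5 day 1. CD3+ cells enriched after density centrifugation, cryopreserved, then given medium or PMA (0.5 µg/ml) plus ionomycin (0.025 µg/ml), 1 hr, 37 °C. Western blot for phospho-Thr389 and total p70S6K, densitometry, cohort means, paired t-test. Indirect response model with rebound (kin, kout; baseline 100%), FOCE with interaction.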

[3] = three studies collectively, 138 subjects
[4] = indirect response model with rebound

CO[C@H]1C[C@@H]2CC[C@@H](C)[C@@](O)(O2)C(=O)C(=O)N2CCCC[C@H]2C(=O)O[C@H]([C@H](C)C[C@@H]2CC[C@@H](O)[C@H](OC)C2)CC(=O)[C@H](C)/C=C(\C)[C@@H](O)[C@@H](OC)C(=O)[C@H](C)C[C@H](C)/C=C/C=C/C=C/1C [Sirolimus]
Nausea (adverse event) (Adverse events; Sirolimus Alone 45mg (24h)): 2 | Vomiting (adverse event) (Adverse events; Sirolimus Alone 45mg (24h)): 4 | Anorexia (adverse event) (Adverse events; Sirolimus Alone 60mg): 3 | Decreased platelets (adverse event) (Adverse events; Sirolimus Alone 60mg): 1 | Diarrhea (adverse event) (Adverse events; Sirolimus Alone 60mg): 6 | Diarrhea, grade 3 or 4 (Adverse events; Sirolimus Alone 60mg): 1 | Elevated Transaminases (adverse event) (Adverse events; Sirolimus Alone 60mg): 1 | Fatigue (adverse event) (Adverse events; Sirolimus Alone 60mg): 5 | Fever (adverse event) (Adverse events; Sirolimus Alone 60mg): 1 | Hyperglycemia (adverse event) (Adverse events; Sirolimus Alone 60mg): 4 | Hyperlipidemia (adverse event) (Adverse events; Sirolimus Alone 60mg): 6 | Hyperlipidemia, grade 3 or 4 (Adverse events; Sirolimus Alone 60mg): 1 | Infection (adverse event) (Adverse events; Sirolimus Alone 60mg): 1 | Lymphopenia (adverse event) (Adverse events; Sirolimus Alone 60mg): 3 | Nausea (adverse event) (Adverse events; Sirolimus Alone 60mg): 6 | Rash (adverse event) (Adverse events; Sirolimus Alone 60mg): 1 | Vomiting (adverse event) (Adverse events; Sirolimus Alone 60mg): 5 | Weight Loss (adverse event) (Adverse events; Sirolimus Alone 60mg): 4 | Altered taste (adverse event) (Adverse events; Total (n=138)): 5 | Anemia (adverse event) (Adverse events; Total (n=138)): 46 | Anemia, grade 3 or 4 (Adverse events; Total (n=138)): 5 | Anorexia (adverse event) (Adverse events; Total (n=138)): 32 | Anorexia, grade 3 or 4 (Adverse events; Total (n=138)): 1 | Decreased platelets (adverse event) (Adverse events; Total (n=138)): 22 | Diarrhea (adverse event) (Adverse events; Total (n=138)): 58 | Diarrhea, grade 3 or 4 (Adverse events; Total (n=138)): 3 | Dyspnea (adverse event) (Adverse events; Total (n=138)): 6 | Dyspnea, grade 3 or 4 (Adverse events; Total (n=138)): 1 | Edema (adverse event) (Adverse events; Total (n=138)): 5 | Edema, grade 3 or 4 (Adverse events; Total (n=138)): 1 | Elevated Creatinine (adverse event) (Adverse events; Total (n=138)): 1 | Elevated Transaminases (adverse event) (Adverse events; Total (n=138)): 23 | Elevated Transaminases, grade 3 or 4 (Adverse events; Total (n=138)): 2 | Epistaxis (adverse event) (Adverse events; Total (n=138)): 1 | Fatigue (adverse event) (Adverse events; Total (n=138)): 46 | Fatigue, grade 3 or 4 (Adverse events; Total (n=138)): 3 | Fever (adverse event) (Adverse events; Total (n=138)): 4 | Hand & Foot Syndrome (adverse event) (Adverse events; Total (n=138)): 2 | Hyperglycemia (adverse event) (Adverse events; Total (n=138)): 72 | Hyperglycemia, grade 3 or 4 (Adverse events; Total (n=138)): 7 | Hyperlipidemia (adverse event) (Adverse events; Total (n=138)): 59 | Hyperlipidemia, grade 3 or 4 (Adverse events; Total (n=138)): 3 | Hypertension (adverse event) (Adverse events; Total (n=138)): 2 | Hypocalcemia (adverse event) (Adverse events; Total (n=138)): 2 | Hypoglycemia (adverse event) (Adverse events; Total (n=138)): 1(1) | Hypoglycemia, grade 3 or 4 (Adverse events; Total (n=138)): 1(1) | Hypoxia (adverse event) (Adverse events; Total (n=138)): 2 | Infection (adverse event) (Adverse events; Total (n=138)): 14 | Infection, grade 3 or 4 (Adverse events; Total (n=138)): 4 | Leukopenia (adverse event) (Adverse events; Total (n=138)): 17 | Lymphopenia (adverse event) (Adverse events; Total (n=138)): 56 | Lymphopenia, grade 3 or 4 (Adverse events; Total (n=138)): 14 | Mood Alteration (adverse event) (Adverse events; Total (n=138)): 2 | Mucocutaneous dryness (adverse event) (Adverse events; Total (n=138)): 6 | Mucositis (adverse event) (Adverse events; Total (n=138)): 17 | Myalgia (adverse event) (Adverse events; Total (n=138)): 3 | Nail Changes (adverse event) (Adverse events; Total (n=138)): 1(1) | Nail Changes, grade 3 or 4 (Adverse events; Total (n=138)): 1(1) | Nausea (adverse event) (Adverse events; Total (n=138)): 48 | Nausea, grade 3 or 4 (Adverse events; Total (n=138)): 2 | Neutropenia (adverse event) (Adverse events; Total (n=138)): 7 | Paresthesia (adverse event) (Adverse events; Total (n=138)): 2 | Pleural Effusion (adverse event) (Adverse events; Total (n=138)): 1 | Pneumonia (adverse event) (Adverse events; Total (n=138)): 5 | Pneumonia, grade 3 or 4 (Adverse events; Total (n=138)): 4 | Pruritis (adverse event) (Adverse events; Total (n=138)): 6 | Rash (adverse event) (Adverse events; Total (n=138)): 14 | Vomiting (adverse event) (Adverse events; Total (n=138)): 33 | Vomiting, grade 3 or 4 (Adverse events; Total (n=138)): 1 | Weight Loss (adverse event) (Adverse events; Total (n=138)): 15 | Hyperglycemia, subjects with toxicity (Adverse events; [3]): 52% | Hyperlipidemia, subjects with toxicity (Adverse events; [3]): 43% | Lymphopenia, subjects with toxicity (Adverse events; [3]): 41% | volume of distribution [1]: 12 L/kg | phospho-p70S6K activity ([2]; 10 mg weekly dose, 1 week after the initial dose (data not shown)): suppressed | phospho-p70S6K in peripheral T cells ([2]; 48 hours after administration, all dose levels, sirolimus alone study, p = 0.006): inhibition | kout (first-order rate constant for loss of phospho-p70S6K), typical value [2, 4]: 0.05 | krebound, typical value [2, 4]: 11.3 mL/ng | kin (zero-order rate constant for gain of phospho-p70S6K), typical value ([2]; indirect response model with rebound, baseline phosphorylation 100%): 5.5 | Rebound effect on phospho-p70S6K (levels exceeded baseline at later time points), subjects ([2]; sirolimus alone study): six out of twelve
